Experimental data: ChEMBL document CHEMBL4024799, “Synthesis and Biological Characterization of Aryl Uracil Inhibitors of Hepatitis C Virus NS5B Polymerase: Discovery of ABT-072, a trans-Stilbene Analog with Good Oral Bioavailability” (J Med Chem, 2018)
Values after ≈ are worked out from the molar mass of the structure shown. Active and inactive are the calls of the source. The rule behind the calls is not given here.

Tests used:
[1] = system: Hepatitis C virus; test: Antiviral activity against HCV genotype 1b Con1 infected in human HuH7 cells harboring HCV subgenomic bicistronic replicon after 3 days by luciferase reporter gene assay; assay type: functional, cell-based, Hepacivirus hominis; conditions: genotype 1b Con1, Huh-7, 72 h
In short: (§1)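 Subgenomic genotype 1a (H77) or 1b (Con1) replicons carrying firefly luciferase, transfected into Huh-7 cells. Replication inhibition was read as luciferase level in cell lysate on a luminometer and reported as EC50. Runs were done without human plasma or with 40% human plasma added, to assess inhibitor–protein binding.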

[2] = Aqueous solubility of the compound at pH 7.2; assay type: physicochemical; conditions: buffer, read-out: solubility
[3] = system: Hepatitis C virus; test: Antiviral activity against HCV genotype 1a H77 infected in human HuH7 cells harboring HCV subgenomic bicistronic replicon after 3 days in presence of 40% human plasma by luciferase reporter gene assay; assay type: functional, cell-based, Hepacivirus hominis; conditions: genotype 1a H77, Huh-7, 72 h; in short: as §1
[4] = Plasma clearance in Sprague-Dawley rat at 5 mg/kg, iv; assay type: ADME, organism-based
In short: (§2)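 Sprague-Dawley rats, n = 3 per experiment; solution in DMSO:PEG400 (1:9, v/v) given IV or oral; 5 mg/kg for both routes, and 30 mg/kg oral; plasma t1/2, Vss, clearance, Cmax, AUC and F% determined.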

[5] = Cmax in Sprague-Dawley rat at 5 mg/kg, po; assay type: ADME, organism-based; design: dose 5 mg/kg, route oral; conditions: in vivo; in short: as §2
[6] = AUC in Sprague-Dawley rat at 5 mg/kg, po; assay type: ADME, organism-based; conditions: in vivo; in short: as §2
[7] = Volume of distribution at steady state in Sprague-Dawley rat at 5 mg/kg, iv; assay type: ADME, organism-based; conditions: in vivo, read-out: Vdss
In short: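 Sprague-Dawley rats, n = 3 per experiment, each given a 5 mg/kg intravenous dose. The compound was formulated as a solution in DMSO:PEG400 (1:9, v/v). Plasma concentration–time data were used to derive pharmacokinetic parameters, including Vss.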

[8] = system: Rattus norvegicus; test: AUC in Sprague-Dawley rat at 5 mg/kg, iv; assay type: ADME, organism-based; conditions: in vivo; in short: as §2
[9] = Ratio of drug level in Sprague-Dawley rat liver to plasma at 5 mg/kg, po after 24 hrs; assay type: ADME, organism-based
In short: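 Male/female not given; Sprague-Dawley rats, n = 3 per experiment, single 5 mg/kg oral dose given as a solution in DMSO:PEG400 (1:9, v/v). Drug concentrations measured in liver tissue and plasma at 12 h and 24 h post-dose; value reported as the liver-to-plasma concentration ratio.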

[10] = Half life in Sprague-Dawley rat at 30 mg/kg, po; assay type: ADME, organism-based; conditions: in vivo; in short: as §2
[11] = Cmax in Sprague-Dawley rat at 30 mg/kg, po; assay type: ADME, organism-based; design: dose 30 mg/kg, route oral; conditions: in vivo; in short: as §2
[12] = system: Rattus norvegicus; test: AUC in Sprague-Dawley rat at 30 mg/kg, po; assay type: ADME, organism-based; conditions: in vivo; in short: as §2
[13] = Half life in dog at 2.5 mg/kg, iv; assay type: ADME, organism-based, Canis lupus familiaris; conditions: in vivo
[14] = Volume of distribution at steady state in dog at 2.5 mg/kg, iv; assay type: ADME, organism-based, Canis lupus familiaris; conditions: in vivo, read-out: Vdss
[15] = Drug level in dog liver at 2.5 mg/kg, po after 24 hrs; assay type: ADME, organism-based, Canis lupus familiaris; conditions: read-out: Drug uptake
In short: (§3)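 Dogs given oral doses; liver tissue and plasma drug levels measured at 12 and 24 h; liver:plasma ratio calculated.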

[16] = Plasma clearance in dog at 2.5 mg/kg, iv; assay type: ADME, organism-based, Canis lupus familiaris
[17] = system: Canis familiaris; test: AUC in dog at 2.5 mg/kg, iv; assay type: ADME, organism-based, Canis lupus familiaris; conditions: in vivo
[18] = Ratio of drug level in dog liver to plasma at 2.5 mg/kg, po after 12 hrs; assay type: ADME, organism-based, Canis lupus familiaris
[19] = Ratio of drug level in dog liver to plasma at 2.5 mg/kg, po after 24 hrs; assay type: ADME, organism-based, Canis lupus familiaris
[20] = Half life in dog at 30 mg/kg, po; assay type: ADME, organism-based, Canis lupus familiaris; conditions: in vivo
[21] = Cmax in dog at 30 mg/kg, po; assay type: ADME, organism-based, Canis lupus familiaris; design: dose 30 mg/kg, route oral; conditions: in vivo
[22] = system: Canis familiaris; test: AUC in dog at 30 mg/kg, po; assay type: ADME, organism-based, Canis lupus familiaris; conditions: in vivo
[23] = Oral bioavailability in dog at 30 mg/kg; assay type: ADME, organism-based, Canis lupus familiaris; conditions: in vivo
[24] = system: Plasma; test: Drug level in po dosed dog plasma up to 24 hrs; assay type: ADME, organism-based, Canis lupus familiaris; conditions: in vivo; in short: as §3
[25] = system: Plasma; test: Drug level in po dosed Sprague-Dawley rat plasma up to 24 hrs; assay type: ADME, organism-based; conditions: in vivo
In short: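 Sprague-Dawley rats given oral doses; liver tissue and plasma levels measured at 12 and 24 h; liver:plasma ratio calculated.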

[26] = Inhibition of HCV genotype 3a NS5B RNA dependent RNA polymerase assessed as reduction in [3H]UTP incorporation in to RNA preincubated for 15 mins followed by [3H]UTP addition measured after 3 hrs by microbeta scintillation counting method; design: species or system Hepatitis C virus subtype 3a
[27] = Inhibition of HCV genotype 2a NS5B RNA dependent RNA polymerase assessed as reduction in [3H]UTP incorporation in to RNA preincubated for 15 mins followed by [3H]UTP addition measured after 3 hrs by microbeta scintillation counting method; design: species or system Hepatitis C virus subtype 2a
[28] = system: Hepatitis C virus (isolate H77); test: Inhibition of HCV genotype 1a H77 NS5B RNA dependent RNA polymerase C316H mutant assessed as reduction in [3H]UTP incorporation in to RNA preincubated for 15 mins followed by [3H]UTP addition measured after 3 hrs by microbeta scintillation counting method
In short: (§4)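 Standard NS5B polymerase inhibition assay using genotype 1a (H77) or 1b (BK) enzyme. RNA product formation was measured as ³H-UTP incorporated into RNA, read by scintillation counting. IC50 was calculated with a standard IC50 equation.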

[29] = system: Plasma; test: Drug uptake in human plasma administered as single dose; assay type: ADME, cell-free
[30] = system: Hepatitis C virus (isolate BK); test: Inhibition of HCV genotype 1b BK NS5B RNA dependent RNA polymerase Y448H mutant assessed as reduction in [3H]UTP incorporation in to RNA preincubated for 15 mins followed by [3H]UTP addition measured after 3 hrs by microbeta scintillation counting method; in short: as §4
[31] = Cmax in human at 80 mg administered as single dose; assay type: ADME; design: dose 80 mg; conditions: in vivo
In short: (§5)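 Single oral doses of 80, 160 or 320 mg in healthy subjects; plasma concentration-time profiles reported as mean (+SD); Cmax and terminal phase half-life derived.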

[32] = Tmax in human at 80 mg administered as single dose; assay type: ADME; conditions: in vivo
[33] = AUC (infinity) in human at 80 mg administered as single dose; assay type: ADME; design: dose 80 mg, time infinity; conditions: in vivo; in short: as §5
[34] = Cmax in human at 160 mg administered as single dose; assay type: ADME; design: dose 160 mg; conditions: in vivo; in short: as §5
[35] = Tmax in human at 160 mg administered as single dose; assay type: ADME; conditions: in vivo
[36] = AUC (infinity) in human at 160 mg administered as single dose; assay type: ADME; design: dose 160 mg, time infinity; conditions: in vivo; in short: as §5
[37] = Cmax in human at 320 mg administered as single dose; assay type: ADME; design: dose 320 mg; conditions: in vivo; in short: as §5
[38] = Tmax in human at 320 mg administered as single dose; assay type: ADME; conditions: in vivo
[39] = AUC (infinity) in human at 320 mg administered as single dose; assay type: ADME; design: dose 320 mg, time infinity; conditions: in vivo; in short: as §5
[40] = Cmax in human infected with HCV genotype 1 at 160 mg administered once daily for 2 days; assay type: ADME; design: dose 160 mg; conditions: in vivo
In short: (§6)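 HCV GT1-infected patients (N=4) given 160 mg once daily for 2 days; plasma Cmax, AUC and t1/2 determined.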

[41] = Tmax in human infected with HCV genotype 1 at 160 mg administered once daily for 2 days; assay type: ADME; conditions: in vivo
[42] = Half life in human infected with HCV genotype 1 at 160 mg administered once daily for 2 days; assay type: ADME; conditions: in vivo; in short: as §6
[43] = AUC (0 to 24 hrs) in human infected with HCV genotype 1 at 160 mg administered once daily for 2 days; assay type: ADME; design: time < 24 hr, dose 160 mg; conditions: in vivo; in short: as §6

COc1c(/C=C/c2ccc(NS(C)(=O)=O)cc2)cc(-n2ccc(=O)[nH]c2=O)cc1C(C)(C)C [ABT-072]
EC50 [1]: 0.3 nM | solubility [2]: 20.7 µM (≈ 9.72 µg/mL) | EC50 [3]: 19 nM | clearance [4]: 15 mL/min/kg | Cmax [5]: 280 ng/mL | AUC [6]: 2520 ng·h/mL | Vd [7]: 3.7 L/kg | AUC [8]: 5730 ng·h/mL | Kp at 24 h [9]: 46 | half-life [10]: 3.5 h | Cmax [11]: 2000 ng/mL | AUC [12]: 21600 ng·h/mL | half-life [13]: 5.5 h | Vd [14]: 1.5 L/kg | concentration at 24 h [15]: > 1000 ng/g | clearance [16]: 2.5 mL/min/kg | AUC [17]: 16800 ng·h/mL | Kp at 12 h [18]: 11 | Kp at 24 h [19]: 10 | half-life [20]: 9.6 h | Cmax [21]: 7560 ng/mL | AUC [22]: 124000 ng·h/mL | bioavailability [23]: 61% | Drug uptake [24]: Dose-dependent effect | Drug uptake [25]: Dose-dependent effect | IC50 [26]: 3000 nM | IC50 [27]: 23000 nM | inhibition [28]: inactive | Drug uptake [29]: Dose-dependent effect | inhibition [30]: inactive | Cmax [31]: 180 ng/mL | Tmax [32]: 5.1 h | AUC(0-inf) [33]: 2440 ng·h/mL | Cmax [34]: 303 ng/mL | Tmax [35]: 6.8 h | AUC(0-inf) [36]: 4640 ng·h/mL | Cmax [37]: 486 ng/mL | Tmax [38]: 8.8 h | AUC(0-inf) [39]: 7200 ng·h/mL | Cmax [40]: 415 ng/mL | Tmax [41]: 3.6 h | half-life [42]: 8.56 h | AUC at 24 h [43]: 4180 ng·h/mL
